Measured values taken from ChEMBL document CHEMBL1131326, “Design, synthesis, and antiviral evaluations of 1-(substituted benzyl)-2-substituted-5,6-dichlorobenzimidazoles as nonnucleoside analogues of 2,5,6-trichloro-1-(beta-D-ribofuranosyl)benzimidazole” (J Med Chem, 1998).

What was measured:
Human alphaherpesvirus 1 = assay: Antiviral activity against herpes simplex virus type-1 (HSV-1); assay type: functional, organism-based
Method in brief: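 BSC-1 cells (10 000/well, MEM(E) + 10% calf serum) incubated overnight, then given drug in quadruplicate plus HSV-1 KOS at 100 pfu/well; 3 days at 37 °C. ELISA with HRP-conjugated rabbit anti-HSV-1 antibody, TMB substrate, stopped with H₂SO₄, absorbance at 450 and 570 nm; IC50 by regression of % absorbance reduction vs log concentration.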

[1] = test system: Human immunodeficiency virus 1; assay: Activity against HIV-1 by syncytial plaque assay performed in duplicate using CEM-SS cells; assay type: functional, organism-based; settings: Human immunodeficiency virus 1, CEM-SS
Method in brief: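 Syncytial plaque assay: poly-L-lysine-adherent CEM-SS cells infected with HIV-1 strain IIIB with or without compound at selected concentrations; syncytial plaques counted at 30-fold magnification 7 days postinfection; duplicate. IC50 from linear regression of percent inhibition against log concentration.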

Human betaherpesvirus 5 = assay: Antiviral activity against human cytomegalovirus (HCMV) by plaque reduction assay; assay type: functional, organism-based
Method in brief: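 HFF monolayers infected with about 100 pfu/cm² of HCMV Towne (isolate Po); after adsorption, compound in growth medium added to duplicate wells at four to eight concentrations.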

HFF = assay: Visual cytotoxicity scored on HFF cells at a time of HCMV plaque enumeration; assay type: functional, cell-based; settings: Homo sapiens
Method in brief: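 Cytotoxicity in stationary HFF cells scored by microscopic inspection of cells not affected by virus, at time of HCMV plaque enumeration, in the plaque-assay plates.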

CEM-SS = assay: Cytotoxicity against CEM-SS cells in terms of incorporation of [3H]dThd; assay type: functional, cell-based; settings: Homo sapiens
Method in brief: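 DNA synthesis in CEM-SS cells measured as uptake of [³H]dThd into total acid-precipitable material; results averaged from duplicate experiments.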

KB = assay: Inhibition of KB cell growth determined by quadruplicate assays; assay type: functional, cell-based; settings: Homo sapiens
Method in brief: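 KB cells seeded at 3000-5000/well, overnight at 37 °C, then compound in quadruplicate at six to eight concentrations for 48 h (about two doublings) in CO₂. Cells fixed in 95% ethanol, stained with 0.1% crystal violet, dye eluted with acidified ethanol and read at 570 nm; IC50 by regression vs log concentration.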

Row | SMILES | IC50 (Human alphaherpesvirus 1) [µM] | IC50 [1] [µM] | IC50 (Human betaherpesvirus 5) [µM] | IC50 (KB) [µM] | IC50 (HFF) [µM] | IC50 (CEM-SS) [µM]
1 | Nc1nc2cc(Cl)c(Cl)cc2n1Cc1ccc([N+](=O)[O-])cc1 | > 100 | 21 | > 100 | 35 | > 100 | 32
2 | Clc1cccc(Cn2c(Br)nc3cc(Cl)c(Cl)cc32)c1 | 70 | > 100 | > 100 | > 100 | > 100 | > 100
3 | Clc1cc2nc(Cl)n(Cc3ccccc3)c2cc1Cl | > 100 | – | > 100 | > 100 | > 100 | –
4 | Clc1ccc(Cn2c(Cl)nc3cc(Cl)c(Cl)cc32)cc1Cl | > 100 | > 100 | > 100 | > 100 | > 100 | > 100
5 | Cc1ccc(Cn2c(Cl)nc3cc(Cl)c(Cl)cc32)cc1 | > 100 | 33 | > 100 | > 100 | 32 | > 100
6 | COc1ccc(Cn2c(N)nc3cc(Cl)c(Cl)cc32)cc1 | > 100 | 12 | > 100 | 45 | > 100 | 27
7 | Clc1cccc(Cn2c(Cl)nc3cc(Cl)c(Cl)cc32)c1 | > 100 | 100 | > 100 | – | > 100 | > 100
8 | FC(F)(F)c1cccc(Cn2c(Br)nc3cc(Cl)c(Cl)cc32)c1 | – | 12 | > 100 | – | > 100 | > 100
9 | Fc1ccc(Cn2c(Br)nc3cc(Cl)c(Cl)cc32)cc1 | – | 30 | > 100 | – | > 100 | > 100
10 | OC[C@H]1O[C@H](n2c(Br)nc3cc(Cl)c(Cl)cc32)[C@@H](O)[C@H]1O | – | – | – | > 100 | – | –

More lines, main results first:

Row | IC50 (Human alphaherpesvirus 1) [µM] | IC50 [1] [µM] | IC50 (Human betaherpesvirus 5) [µM] | IC50 (KB) [µM] | SMILES | IC50 (HFF) [µM] | IC50 (CEM-SS) [µM]
11 | > 100 | > 100 | > 100 | > 100 | Cc1ccc(Cn2c(Br)nc3cc(Cl)c(Cl)cc32)cc1 | > 100 | > 100
12 | > 100 | > 100 | > 100 | > 100 | Clc1ccc(Cn2c(Br)nc3cc(Cl)c(Cl)cc32)cc1 | > 100 | > 100
13 | > 100 | – | > 100 | > 100 | Clc1cc2nc(Br)n(CCc3ccccc3)c2cc1Cl | > 100 | –
14 | – | 100 | > 100 | – | CC(C)(C)c1ccc(Cn2c(Br)nc3cc(Cl)c(Cl)cc32)cc1 | > 100 | > 100
15 | – | – | > 100 | – | Clc1cc2nc(Cl)n(CCc3ccccc3)c2cc1Cl | > 100 | –
16 | > 100 | > 100 | > 100 | > 100 | CC(C)(C)c1ccc(Cn2c(Cl)nc3cc(Cl)c(Cl)cc32)cc1 | > 100 | > 100
17 | > 100 | 26 | > 100 | > 100 | COc1ccc(Cn2c(Cl)nc3cc(Cl)c(Cl)cc32)cc1 | > 100 | > 100
18 | 50 | > 6 | 40 | 35 | Nc1nc2cc(Cl)c(Cl)cc2n1Cc1ccc(Cl)c(Cl)c1 | 32 | 30
19 | > 100 | 6 | 32 | – | Nc1nc2cc(Cl)c(Cl)cc2n1Cc1ccccc1Cl | 32 | 36
20 | 152 | – | 37 | 170 | Nc1nc2cc(Cl)c(Cl)cc2n1Cc1ccccc1 | 58 | –
21 | – | 1.8 | 32 | – | Nc1nc2cc(Cl)c(Cl)cc2n1Cc1ccc(C(F)(F)F)cc1 | 32 | 20
22 | 50 | – | 22 | 45 | CC(C)Nc1nc2cc(Cl)c(Cl)cc2n1Cc1ccccc1 | 22 | –
23 | 60 | > 6 | 32 | – | Nc1nc2cc(Cl)c(Cl)cc2n1Cc1cc(C(F)(F)F)cc(C(F)(F)F)c1 | 32 | 34
